From ChEMBL document CHEMBL1122207, “Antitumor agents. 2. Bisguanylhydrazones of anthracene-9,10-dicarboxaldehydes” (1982)

Assays:
Format in all cases: functional
[1] = species: Mus musculus; assay: Cures is the number of survivors of the total treated animals(12 mice) with P-388 leukemia, at 30 days.
Procedure, shortened: (§1)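 BDF1 or CDF1 mice given 10^6 ascitic P-388 leukemia cells ip, then treated ip on days 1, 5 and 9. Cures are survivors over total treated at 30 days.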

[2] = species: Mus musculus; assay: Cures is the number of survivors of the total treated mice (6) with advanced L-1210 leukemia, at 30 days.
Procedure, shortened: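 Advanced L-1210 leukemia, with ip treatment on days 5, 9 and 13 relative to tumor inoculation.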

[3] = species: Mus musculus; assay: Cures is the number of survivors of the total treated mice (10) with B-16 melanoma, at 60 days.
Procedure, shortened: (§2)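 BDF1 mice were implanted ip with a homogenate from 0.05 g of B-16 melanoma and dosed ip on days 1-9. Cures are survivors over total at 60 days.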

[4] = system: Mus musculus; assay: Percent increase in median life span of BDF1 mice with B-16 melanoma at dose 6.2 mg/kg administered intraperitoneally; 1-9 days of ip treatment relative to tumor inoculation; details: BDF1, B16, ip, route intraperitoneal
Procedure, shortened: (§3)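 BDF1 mice were implanted ip with a homogenate from 0.05 g of B-16 melanoma. Ip dosing ran on days 1-9, starting 24 h after implant, in dose-response studies following NCI protocols. The read-out was percent increase in life span (ILS). T/C ≥125% was taken as significant.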

[5] = system: Mus musculus; assay: Percent increase in median life span of BDF1 mice with P-388 leukemia at dose 12.5 mg/kg administered intraperitoneally; Range is 100-120% 1, 5, 9 days of ip treatment relative to tumor inoculation; details: BDF1, P388, ip, 216 h, route intraperitoneal
Procedure, shortened: (§4)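 BDF1 or CDF1 mice given 10^6 ascitic leukemia cells ip, then dosed ip on days 1, 5 and 9. Read-out is percent increase in life span versus untreated controls. Cures were scored as survivors/total at 30 days; when cures reached 50% or more, the run was extended until a specific ILS could be calculated. T/C ≥125% counted as significant.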

[6] = system: Mus musculus; assay: Percent increase in median life span of BDF1 mice with advanced L-1210 leukemia at dose 12.5 mg/kg administered intraperitoneally; treatment day +2 iv; details: L1210
[7] = system: Mus musculus; assay: Percent increase in median life span of BDF1 mice with P-388 leukemia at dose 225 mg/kg administered intraperitoneally; details: BDF1, P388, ip, route intraperitoneal
[8] = species: Mus musculus; assay: Cures is the number of survivors of the total treated mice (8) with Colon 26, at 60 days.
[9] = system: Mus musculus; assay: Percent increase in median life span of BDF1 mice with Colon 26 at dose 25 mg/kg administered intraperitoneally; 1, 5, 9 days of ip treatment relative to tumor inoculation; details: BDF1, Colon 26, ip, 216 h, route intraperitoneal
[10] = system: Mus musculus; assay: Percent increase in median life span of BDF1 mice with P-388 leukemia at dose 100 mg/kg administered intraperitoneally; 1, 5, 9 days of ip treatment relative to tumor inoculation; details: BDF1, P388, ip, 216 h, route intraperitoneal; procedure, shortened: as §4
[11] = system: Mus musculus; assay: Percent increase in median life span of BDF1 mice with advanced L-1210 leukemia at dose 200 mg/kg administered intraperitoneally; treatment day +2 iv; details: L1210
[12] = system: Mus musculus; assay: Percent increase in median life span of BDF1 mice with advanced P-388 leukemia at dose 25 mg/kg administered intraperitoneally; 4, 8, 12 days of ip treatment relative to tumor inoculation; details: P388, ip, 288 h, route intraperitoneal
[13] = system: Mus musculus; assay: Percent increase in median life span of BDF1 mice with madison lung 109 leukemia administered intraperitoneally
[14] = system: Mus musculus; assay: Percent increase in median life span of BDF1 mice with B-16 melanoma at dose 25 mg/kg administered intraperitoneally; 1-9 days of ip treatment relative to tumor inoculation; details: BDF1, B16, ip, route intraperitoneal; procedure, shortened: as §3
[15] = system: Mus musculus; assay: Percent tumor inhibition at non-lethal dose was determined in BDF1 mice with madison lung 109 leukemia; 1, 5, 9 days of sc treatment relative to tumor inoculation
[16] = species: Mus musculus; assay: Cures is the number of survivors of the total treated mice (9) with P-388 leukemia, at 30 days.; procedure, shortened: as §1
[17] = system: Mus musculus; assay: Percent increase in median life span of BDF1 mice with P-388 leukemia at dose 12.5 mg/kg administered intraperitoneally; details: BDF1, P388, ip, route intraperitoneal
[18] = system: Mus musculus; assay: Percent increase in median life span of BDF1 mice with B-16 melanoma at dose 1.5 mg/kg administered intraperitoneally; details: BDF1, B16, ip, route intraperitoneal; procedure, shortened: as §3
[19] = species: Mus musculus; assay: Number of survivors of the total treated mice with B-16 melanoma, at 60 days.; procedure, shortened: as §2
[20] = species: Mus musculus; assay: Anticancer activity measured as the number of survivors of the total treated mice with P-388 leukemia at 30 days.; procedure, shortened: as §1
[21] = system: Mus musculus; assay: Percent increase in median life span of BDF1 mice with P-388 leukemia at dose 160 mg/kg administered intraperitoneally; details: BDF1, P388, ip, route intraperitoneal
[22] = system: Mus musculus; assay: Percent increase in median life span of BDF1 mice with B-16 melanoma at dose 3.1 mg/kg administered intraperitoneally; details: BDF1, B16, ip, route intraperitoneal; procedure, shortened: as §3
[23] = species: Mus musculus; assay: Cures is the number of survivors of the total treated mice (20) with B-16 melanoma, at 60 days.; procedure, shortened: as §2
[24] = species: Mus musculus; assay: Cures is the number of survivors of the total treated mice (6) with P-388 leukemia, at 30 days.; procedure, shortened: as §1
[25] = species: Mus musculus; assay: Cures is the number of survivors of the total treated animals (12 mice) with P-388 leukemia, at 30 days.; procedure, shortened: as §1
[26] = system: Mus musculus; assay: Percent increase in median life span of BDF1 mice with Colon 26 at dose 12.5 mg/kg administered intraperitoneally; 1, 5, 9 days of ip treatment relative to tumor inoculation; details: BDF1, Colon 26, ip, 216 h, route intraperitoneal
[27] = system: Mus musculus; assay: Percent increase in median life span of BDF1 mice with P-388 leukemia at dose 50 mg/kg administered intraperitoneally; range 25-91%; range 25-91%, 1, 5, 9 days of ip treatment relative to tumor inoculation; details: BDF1, P388, ip, 216 h, route intraperitoneal; procedure, shortened: as §4
[28] = system: Mus musculus; assay: Percent increase in median life span of BDF1 mice with B-16 melanoma at dose 6 mg/kg administered intraperitoneally; range 100-167; 1-9 days of ip treatment relative to tumor inoculation; details: BDF1, B16, ip, route intraperitoneal; procedure, shortened: as §3
[29] = system: Mus musculus; assay: Percent increase in median life span of BDF1 mice with advanced L-1210 leukemia administered intraperitoneally; treatment day +2 ip
[30] = species: Mus musculus; assay: Cures is the number of survivors of the total treated mice (6) with P-388 leukemia, at 60 days.
[31] = system: Mus musculus; assay: Percent increase in median life span of BDF1 mice with B-16 melanoma at dose 0.8 mg/kg administered intraperitoneally; details: BDF1, B16, ip, route intraperitoneal; procedure, shortened: as §3
[32] = system: Mus musculus; assay: Percent increase in median life span of BDF1 mice with P-388 leukemia at dose 5 mg/kg administered intraperitoneally; details: BDF1, P388, ip, route intraperitoneal
[33] = species: Mus musculus; assay: Cures is the number of survivors of the total treated mice (12) with P-388 leukemia, at 30 days.; procedure, shortened: as §1
[34] = species: Mus musculus; assay: Cures is the number of survivors of the total treated mice (6) with L-1210 leukemia, at 30 days.
[35] = species: Mus musculus; assay: Cures is the number of survivors of the total treated mice (10) with advanced B-16 melanoma, at 30 days.
[36] = species: Mus musculus; assay: Cures is the number of survivors of the total treated mice (10) with Colon 26, at 60 days.
[37] = system: Mus musculus; assay: Percent increase in median life span of BDF1 mice with B-16 melanoma at dose 6.25 mg/kg administered intraperitoneally; 1-9 days of ip treatment relative to tumor inoculation; details: BDF1, B16, ip, route intraperitoneal; procedure, shortened: as §3
[38] = system: Mus musculus; assay: Percent increase in median life span of BDF1 mice with Colon 26 at dose 6.2 mg/kg administered intraperitoneally; 1, 5, 9 days of ip treatment relative to tumor inoculation; details: BDF1, Colon 26, ip, 216 h, route intraperitoneal
[39] = system: Mus musculus; assay: Percent increase in median life span of BDF1 mice with L-1210 leukemia at dose 3.1 mg/kg administered intraperitoneally; 1, 5, 9 days of ip treatment relative to tumor inoculation; details: BDF1, L1210, ip, 216 h, route intraperitoneal; procedure, shortened: as §4
[40] = system: Mus musculus; assay: Percent increase in median life span of BDF1 mice with P-388 leukemia at dose 12.5 mg/kg administered intraperitoneally; range 90-100%; range 90-100%, 1, 5, 9 days of ip treatment relative to tumor inoculation; details: BDF1, P388, ip, 216 h, route intraperitoneal; procedure, shortened: as §4
[41] = system: Mus musculus; assay: Percent increase in median life span of BDF1 mice with advanced B-16 melanoma at dose 12.5 mg/kg administered intraperitoneally; 5, 9, 13 days of ip treatment relative to tumor inoculation; details: BDF1, B16, ip, 312 h, route intraperitoneal

With CC1(C)CNC(N/N=C/c2c3ccccc3c(/C=N/NC3=NCC(C)(C)N3)c3ccccc23)=N1.Cl.Cl the Cures [1] was 0, the Cures [2] was 0 and the Cures [3] was 5. It also gave an ILS at 6.2 mg/kg [4] greater than 248%, an ILS at 12.5 mg/kg [5] of 100% and an ILS at 12.5 mg/kg [6] of 28%.
C(=N\NC1=NCCN1)/C1c2ccccc2C(/C=N/NC2=NCCN2)c2cc3ccccc3cc21 (stereo not drawn) was tested, and the ILS at 225 mg/kg [7] was 105%.
In the case of CC1(C)CN=C(N/N=C/c2c3ccccc3c(/C=N/NC3=NCC(C)(C)CN3)c3ccccc23)NC1.Cl.Cl, the Cures [2] is reported as 0, the Cures [8] is reported as 0 and the Cures [3] is reported as 4. For the same compound, the ILS at 25 mg/kg [9] was 153%, the ILS at 100 mg/kg [10] was 205% and the ILS at 200 mg/kg [11] was 29%. The ILS at 25 mg/kg [12] was 88%, the ILS [13] was less than 25% and the ILS at 25 mg/kg [14] was 143%. For the same compound, the Inhibition [15] was 31%.
C(=N\NC1=NCC2(CC2)CN1)/c1c2ccccc2c(/C=N/NC2=NCC3(CC3)CN2)c2ccccc12.Cl.Cl was tested, and the Cures [16] was 1, the Cures [3] was 4 and the ILS at 12.5 mg/kg [17] was 100%. The ILS at 1.5 mg/kg [18] was 127%.
In the case of Cc1cc2c(/C=N/NC3=NCCN3)c3ccccc3c(/C=N/NC3=NCCN3)c2cc1C.Cl.Cl, the Cures [19] is reported as 0, the Cures [20] is reported as 0 and the ILS at 160 mg/kg [21] is reported as 77%. It also gave an ILS at 3.1 mg/kg [22] of 76%.
For Cl.Cl.N=C(NCc1ccco1)N/N=C/c1c2ccccc2c(/C=N/NC(=N)NCc2ccco2)c2ccccc12, the Cures [23] was 6, the Cures [24] was 0 and the Cures [25] was 0. The Cures [8] was 0, the ILS at 12.5 mg/kg [26] was 109% and the ILS at 50 mg/kg [27] was 91%. For the same compound, the ILS at 6 mg/kg [28] was 167%, the ILS [29] was less than 25% and the ILS at 25 mg/kg [12] was 56%.
Compound COc1cccc2c1C(=O)c1c(O)c3c(c(O)c1C2=O)C[C@@](O)(C(=O)CO)C[C@@H]3O[C@H]1C[C@H](N)[C@H](O)[C@H](C)O1 [DOXORUBICIN] has a Cures [23] of 18, a Cures [30] of 1 and an ILS at 0.8 mg/kg [31] of 275%. The ILS at 5 mg/kg [32] was 159%.
With Cl.Cl.Clc1ccc2c(/C=N/NC3=NCCN3)c3ccccc3c(/C=N/NC3=NCCN3)c2c1 the Cures [33] was 2, the Cures [34] was 0 and the Cures [35] was 0. The Cures [3] was 4, the Cures [36] was 1 and the ILS at 6.25 mg/kg [37] was 206%. The ILS at 6.2 mg/kg [38] was 100%, the ILS at 3.1 mg/kg [39] was 37% and the ILS at 12.5 mg/kg [40] was 95%. For the same compound, the ILS at 12.5 mg/kg [41] was 32%.
